The source of these data is ChEMBL document CHEMBL1671740, “Increased temperature enhances the antimicrobial effects of daptomycin, vancomycin, tigecycline, fosfomycin, and cefamandole on staphylococcal biofilms” (2010).

Test [1] concerns Staphylococcus. In words: Antimicrobial activity against Staphylococcus isolates biofilms assessed as change in optical density ratio of biofilms at 1000 mg/litre at ambient temperature of 40 degC after 24 hrs relative to baseline. The class given is functional. The gist of the method: (§1)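 Static microtiter biofilms of 34 clinical S. aureus and CoNS isolates from orthopedic implant infections or preoperative skin, plus reference strains. Inoculum was McFarland 0.5 diluted 1:100 in calcium-supplemented MHB, grown 24 h at 35°C in ambient air. Established biofilms were exposed to drug for 24 h at 35, 40 or 45°C, then formalin-fixed and stained with 1% crystal violet for 5 min, and OD read at 550 nm in quadruplicate.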

Test [2] deals with Staphylococcus. In words: Antimicrobial activity against Staphylococcus isolates biofilms assessed as change in optical density ratio of biofilms at 1000 mg/litre at ambient temperature of 45 degC after 24 hrs relative to baseline. The class given is functional. The gist of the method: as §1
Test [3] concerns Staphylococcus aureus. Nature of the test: Antimicrobial activity against Staphylococcus aureus ATCC 29213 by […]. The class given is functional.
Test [4] concerns Staphylococcus aureus. Nature of the test: Antimicrobial activity against Staphylococcus aureus isolated from human prosthetic joint infection site by […]. The class given is functional. (A growth-free zone around the sample is the usual read-out of agar diffusion tests.)
Test [5] concerns Staphylococcus epidermidis. In words: Antimicrobial activity against Staphylococcus epidermidis DSM3269 by […]. The class given is functional.
Test [6] has as its system Staphylococcus epidermidis. Nature of the test: Antimicrobial activity against Staphylococcus epidermidis isolate OR1 treated in solution at 45 degC after 24 hrs. The class given is functional. The note with it: isolate OR1, 24 h. The gist of the method: (§2)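 Antimicrobials, as powder or in solution as used for MIC testing, held at 45°C for 1 and 24 h in three independent experiments. MICs were then determined by the CLSI microtiter plate method in cation-adjusted Mueller-Hinton medium, with MHB containing 50 μg/ml calcium for daptomycin. Values are median (range) […] in mg/liter.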

In test [7] the test system is Staphylococcus. Nature of the test: Antimicrobial activity against coagulase-negative Staphylococcus isolated from human preoperative skin by […]. The test is classed as functional.
Test [8] has as its system Staphylococcus aureus. In words: Antimicrobial activity against Staphylococcus aureus ATCC 29213 administered as powder at 45 degC after 24 hrs. The settings on record: ATCC 29213, 24 h. The test is classed as functional. The gist of the method:
as §2

In test [9] the test system is Staphylococcus aureus. Nature of the test: Antimicrobial activity against Staphylococcus aureus isolated from human preoperative skin by […]. The test is classed as functional.
Test [10] has as its system Staphylococcus. Nature of the test: Antimicrobial activity against Staphylococcus isolates biofilms assessed as change in optical density ratio of biofilms at 250 mg/litre at ambient temperature of 40 degC after 24 hrs relative to baseline. The class given is functional. The gist of the method: as §1
The subject of test [11] is Staphylococcus. In words: Antimicrobial activity against Staphylococcus isolates biofilms assessed as change in optical density ratio of biofilms at 250 mg/litre at ambient temperature of 45 degC after 24 hrs relative to baseline. The test is classed as functional. The gist of the method: as §1
Test [12] has as its system Staphylococcus epidermidis. Nature of the test: Antimicrobial activity against Staphylococcus epidermidis isolate KO8 isolated from healthy human skin by […]. The class given is functional.
For test [13], the system named is Staphylococcus. In words: Antimicrobial activity against coagulase-negative Staphylococcus isolated from human prosthetic joint infection site by […]. The test is classed as functional.
Test [14] relates to Staphylococcus. In words: Antimicrobial activity against Staphylococcus isolates biofilms assessed as decrease in bacterial load at 100 mg/litre at ambient temperature of 35 degC after 24 hrs relative to baseline. The class given is functional. The gist of the method:
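24-h static biofilms of the staphylococcal isolates were exposed to drug for 24 h at 35, 40 or 45°C. Biofilms were not fixed but scraped off and resuspended in MHB, then serially diluted and 0.1 ml plated on blood agar, read after 48 h at 35°C in ambient air. Done in duplicate as mean log10 CFU/ml; log reduction was taken versus untreated biofilm.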

The test system of test [15] is Staphylococcus. In words: Antimicrobial activity against Staphylococcus isolates biofilms assessed as change in optical density ratio of biofilms at 250 mg/litre at ambient temperature of 35 degC after 24 hrs relative to baseline. The class given is functional. The gist of the method: as §1
Test [16] has as its system Staphylococcus. Nature of the test: Antimicrobial activity against Staphylococcus isolates biofilms assessed as change in optical density ratio of biofilms at 1000 mg/litre at ambient temperature of 35 degC after 24 hrs relative to baseline. The test is classed as functional. The gist of the method: as §1
In test [17] the test system is Staphylococcus. In words: Antimicrobial activity against Staphylococcus isolates biofilms assessed as decrease in bacterial load at 5 to 100 mg/litre at ambient temperature of […] after 24 hrs relative to baseline. The class given is functional, organism-based. The gist of the method: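 Static 24-h biofilms of staphylococcal isolates (S. aureus, CoNS) and reference strains were grown at 35°C in calcium-supplemented MHB from a 1:100-diluted McFarland 0.5 inoculum. They were then exposed to drug at 5, 25 or 100 mg/liter for 24 h at 35, 40 or 45°C. Biofilms were scraped into MHB, serially diluted and plated on blood agar (35°C, 48 h), in duplicate, giving mean log10 CFU/ml against untreated.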

Each structure is given as a SMILES string. In brackets after ≈: the same amount, converted by molar mass. Activity calls are given as the source filed them.

The MIC is the smallest concentration in the dilution series that meets the test's criterion for growth inhibition. Regarding `C[C@@H]1O[C@@H]1P(=O)(O)O` [FOSFOMYCIN], the Ratio is reported as 0.65 in the test with Staphylococcus [1]; 0.63 in the test with Staphylococcus [2]; 0.75 with Staphylococcus [10]; 0.69 with Staphylococcus [11]; 1.01 in the test with Staphylococcus [15]; 0.78 in the test with Staphylococcus [16]. Also, the MIC in the test on Staphylococcus aureus [3] was found to be 4 µg/mL (≈ 29 µM); in the test on Staphylococcus aureus [4], 4 µg/mL (≈ 29 µM); in test [5], 1 µg/mL (≈ 7.24 µM); in test [6], 32 µg/mL (≈ 232 µM); against Staphylococcus [7], 32 µg/mL (≈ 232 µM); in the test with Staphylococcus aureus [8], 1 µg/mL (≈ 7.24 µM). Besides, the MIC against Staphylococcus aureus [9] was determined as 64 µg/mL (≈ 464 µM); in [12], 16 µg/mL (≈ 116 µM); with Staphylococcus [13] it was 16 µg/mL (≈ 116 µM). The result in the test with Staphylococcus [14] was inactive.
Consider `CN[C@H](CC(C)C)C(=O)N[C@H]1C(=O)N[C@@H](CC(N)=O)C(=O)N[C@H]2C(=O)N[C@H]3C(=O)N[C@H](C(=O)N[C@H](C(=O)O)c4cc(O)cc(O)c4-c4cc3ccc4O)[C@H](O)c3ccc(c(Cl)c3)Oc3cc2cc(c3O[C@@H]2O[C@H](CO)[C@@H](O)[C@H](O)[C@H]2O[C@H]2C[C@](C)(N)[C@H](O)[C@H](C)O2)Oc2ccc(cc2Cl)[C@H]1O` [VANCOMYCIN], for which the MIC against Staphylococcus aureus [3] was determined as 0.5 µg/mL (≈ 0.345 µM); in the test with Staphylococcus aureus [4] it was 0.5 µg/mL (≈ 0.345 µM); in [5] it was 2 µg/mL (≈ 1.38 µM); in test [6], 2 µg/mL (≈ 1.38 µM); in the test on Staphylococcus [7], 0.75 µg/mL (≈ 0.518 µM); against Staphylococcus aureus [8] it was 0.5 µg/mL (≈ 0.345 µM). Besides, the MIC against Staphylococcus aureus [9] was 0.5 µg/mL (≈ 0.345 µM); in test [12] it was 1 µg/mL (≈ 0.69 µM); against Staphylococcus [13], 2 µg/mL (≈ 1.38 µM). Besides, the outcome in the test with Staphylococcus [14] and in the test with Staphylococcus [17] was inactive.
